Source: ChEMBL document CHEMBL5724801, “EUbOPEN Chemogenomics Library - Multiplex” (2024)
Several values for one entry are separate records, joined by “and”; a condition that tells them apart may be missing. Identical values can stand only once.

Tested on: HEK-293T
Test: Multiplex assay against HEK293T
Assay type: toxicity, cell-based
Conditions: human
In short: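 On a CQ1 microscope at 37°C and 5% CO2, live cells were imaged after compound addition. They had been stained at seeding with Hoechst33342, BioTracker Green Microtubule Cytoskeleton Dye, MitoTracker Red and Annexin V Alexa Fluor 680. CellPathfinder machine-learning gating assigned cells to Hoechst high-intensity objects or normal cells, normal cells to healthy, pyknosed or fragmented nuclei, and pyknosed cells to mitotic or apoptotic. Tubulin, mitochondrial-mass and membrane-permeability phenotypes are per cents of healthy-nucleus cells.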

[1] = 12 h, 1 µM, compound concentration 1 uM
[2] = 12 h, 10 µM, compound concentration 10 uM
[3] = 24 h, 1 µM, compound concentration 1 uM
[4] = 24 h, 10 µM, compound concentration 10 uM
[5] = 48 h, 1 µM, compound concentration 1 uM
[6] = 48 h, 10 µM, compound concentration 10 uM

C[C@H]1[C@H]2CC[C@H]3[C@@H]4CC=C5C[C@@H](N(C)C)CC[C@]5(C)[C@H]4CC[C@]23CN1C [CONESSINE]
Population Apoptotic (%) [1]: 35% and 48%
Population Fragmented Nuclei (%) [1]: 5% and 4%
Population Healthy Nuclei (%) [1]: 78% and 85%
Population Hoechst High Intensity Objects (%) [1]: 6% and 8%
Population Membrane Permeable-Phenotype (%) [1]: 0%
Population Mitochondria Different-Phenotype (%) [1]: 39% and 58%
Population Mitotic Cells (%) [1]: 65% and 51%
Population Normal (%) [1]: 93% and 91%
Population Pyknosed Nuclei (%) [1]: 16% and 10%
Population Tubulin-Different-Phenotype (%) [1]: 26% and 22%
Total Cell Count [1]: 400 and 356
Population Apoptotic (%) [2]: 35% and 59%
Population Fragmented Nuclei (%) [2]: 6% and 7%
Population Healthy Nuclei (%) [2]: 77% and 78%
Population Hoechst High Intensity Objects (%) [2]: 6% and 9%
Population Membrane Permeable-Phenotype (%) [2]: 1% and 0%
Population Mitochondria Different-Phenotype (%) [2]: 56% and 62%
Population Mitotic Cells (%) [2]: 65% and 40%
Population Normal (%) [2]: 93% and 90%
Population Pyknosed Nuclei (%) [2]: 15% and 14%
Population Tubulin-Different-Phenotype (%) [2]: 38% and 30%
Total Cell Count [2]: 419 and 384
Population Apoptotic (%) [3]: 26% and 25%
Population Fragmented Nuclei (%) [3]: 9% and 8%
Population Healthy Nuclei (%) [3]: 80% and 81%
Population Hoechst High Intensity Objects (%) [3]: 5% and 4%
Population Membrane Permeable-Phenotype (%) [3]: 1% and 0%
Population Mitochondria Different-Phenotype (%) [3]: 22% and 34%
Population Mitotic Cells (%) [3]: 73% and 75%
Population Normal (%) [3]: 94% and 95%
Population Pyknosed Nuclei (%) [3]: 10%
Population Tubulin-Different-Phenotype (%) [3]: 17% and 16%
Total Cell Count [3]: 514 and 484
Population Apoptotic (%) [4]: 27% and 47%
Population Fragmented Nuclei (%) [4]: 9%
Population Healthy Nuclei (%) [4]: 79% and 82%
Population Hoechst High Intensity Objects (%) [4]: 6% and 9%
Population Membrane Permeable-Phenotype (%) [4]: 1% and 0%
Population Mitochondria Different-Phenotype (%) [4]: 38% and 43%
Population Mitotic Cells (%) [4]: 72% and 52%
Population Normal (%) [4]: 93% and 90%
Population Pyknosed Nuclei (%) [4]: 11% and 7%
Population Tubulin-Different-Phenotype (%) [4]: 28% and 24%
Total Cell Count [4]: 572 and 474
Population Apoptotic (%) [5]: 30% and 36%
Population Fragmented Nuclei (%) [5]: 9% and 10%
Population Healthy Nuclei (%) [5]: 82% and 83%
Population Hoechst High Intensity Objects (%) [5]: 2% and 4%
Population Membrane Permeable-Phenotype (%) [5]: 1%
Population Mitochondria Different-Phenotype (%) [5]: 18% and 20%
Population Mitotic Cells (%) [5]: 69% and 63%
Population Normal (%) [5]: 97% and 95%
Population Pyknosed Nuclei (%) [5]: 7% and 5%
Population Tubulin-Different-Phenotype (%) [5]: 12% and 11%
Total Cell Count [5]: 735 and 630
Population Apoptotic (%) [6]: 27% and 36%
Population Fragmented Nuclei (%) [6]: 14% and 10%
Population Healthy Nuclei (%) [6]: 78% and 81%
Population Hoechst High Intensity Objects (%) [6]: 4% and 5%
Population Membrane Permeable-Phenotype (%) [6]: 1% and 0%
Population Mitochondria Different-Phenotype (%) [6]: 23% and 32%
Population Mitotic Cells (%) [6]: 72% and 63%
Population Normal (%) [6]: 95% and 94%
Population Pyknosed Nuclei (%) [6]: 6% and 7%
Population Tubulin-Different-Phenotype (%) [6]: 15% and 17%
Total Cell Count [6]: 767 and 618

Clc1ccccc1C(c1ccccc1)(c1ccccc1)n1cccn1
Population Apoptotic (%) [1]: 7.87% and 11.11%
Population Fragmented Nuclei (%) [1]: 1.79% and 6.3%
Population Hoechst High Intensity Objects (%) [1]: 0%
Population Membrane Permeable-Phenotype (%) [1]: 0% and 5%
Population Mitochondria Different-Phenotype (%) [1]: 33.99% and 35%
Population Mitotic Cells (%) [1]: 92.13% and 88.89%
Population Normal (%) [1]: 100%
Population Pyknosed Nuclei (%) [1]: 37.8% and 77.95%
Total Cell Count [1]: 336 and 127
Population Apoptotic (%) [2]: 10.45% and 10.49%
Population Fragmented Nuclei (%) [2]: 2.33% and 0.57%
Population Hoechst High Intensity Objects (%) [2]: 0.33% and 0%
Population Membrane Permeable-Phenotype (%) [2]: 0%
Population Mitochondria Different-Phenotype (%) [2]: 33.96% and 33.33%
Population Mitotic Cells (%) [2]: 89.55% and 89.51%
Population Normal (%) [2]: 99.67% and 100%
Population Pyknosed Nuclei (%) [2]: 44.67% and 82.18%
Total Cell Count [2]: 301 and 174
Population Apoptotic (%) [3]: 11.32% and 14.85%
Population Fragmented Nuclei (%) [3]: 0.96% and 6.08%
Population Hoechst High Intensity Objects (%) [3]: 0.19% and 0%
Population Membrane Permeable-Phenotype (%) [3]: 0.49% and 2.63%
Population Mitochondria Different-Phenotype (%) [3]: 14.43% and 13.16%
Population Mitotic Cells (%) [3]: 88.68% and 85.15%
Population Normal (%) [3]: 99.81% and 100%
Population Tubulin-Different-Phenotype (%) [3]: 9.78% and 7.89%
Population Apoptotic (%) [4]: 19.64% and 15.94%
Population Fragmented Nuclei (%) [4]: 2.8% and 0.54%
Population Healthy Nuclei (%) [4]: 71.1% and 24.46%
Population Hoechst High Intensity Objects (%) [4]: 0.23% and 0%
Population Membrane Permeable-Phenotype (%) [4]: 1.31% and 0%
Population Mitochondria Different-Phenotype (%) [4]: 27.87% and 13.33%
Population Mitotic Cells (%) [4]: 80.36% and 84.06%
Population Normal (%) [4]: 99.77% and 100%
Population Pyknosed Nuclei (%) [4]: 26.11% and 75%
Total Cell Count [4]: 430 and 184
Population Apoptotic (%) [5]: 7.89% and 12.96%
Population Fragmented Nuclei (%) [5]: 3.42% and 3.98%
Population Healthy Nuclei (%) [5]: 87.9% and 72.12%
Population Hoechst High Intensity Objects (%) [5]: 0% and 1.74%
Population Membrane Permeable-Phenotype (%) [5]: 5.37% and 2.45%
Population Mitochondria Different-Phenotype (%) [5]: 12.03% and 23.31%
Population Mitotic Cells (%) [5]: 92.11% and 87.04%
Population Normal (%) [5]: 100% and 98.26%
Population Pyknosed Nuclei (%) [5]: 8.68% and 23.89%
Population Apoptotic (%) [6]: 9.93% and 27.4%
Population Fragmented Nuclei (%) [6]: 4.13% and 2.25%
Population Healthy Nuclei (%) [6]: 81.99% and 70.41%
Population Hoechst High Intensity Objects (%) [6]: 0%
Population Membrane Permeable-Phenotype (%) [6]: 8.52% and 2.66%
Population Mitochondria Different-Phenotype (%) [6]: 24.73% and 43.09%
Population Mitotic Cells (%) [6]: 90.07% and 72.6%
Population Normal (%) [6]: 100%
Population Pyknosed Nuclei (%) [6]: 13.88% and 27.34%

O=C(Nc1cc(C(F)(F)F)cc(C(F)(F)F)c1)c1cc(Cl)ccc1O [IMD-0354]
Population Apoptotic (%) [1]: 4.35% and 3.39%
Population Fragmented Nuclei (%) [1]: 2.35% and 2.03%
Population Healthy Nuclei (%) [1]: 43.53% and 18.24%
Population Hoechst High Intensity Objects (%) [1]: 0.58% and 0%
Population Membrane Permeable-Phenotype (%) [1]: 0.68% and 0%
Population Mitotic Cells (%) [1]: 95.65% and 96.61%
Population Normal (%) [1]: 99.42% and 100%
Population Pyknosed Nuclei (%) [1]: 54.12% and 79.73%
Total Cell Count [1]: 342 and 148
Population Apoptotic (%) [2]: 8.89% and 5.65%
Population Fragmented Nuclei (%) [2]: 4.05% and 10.2%
Population Healthy Nuclei (%) [2]: 14.86% and 5.44%
Population Hoechst High Intensity Objects (%) [2]: 1.33% and 0%
Population Membrane Permeable-Phenotype (%) [2]: 0% and 12.5%
Population Mitotic Cells (%) [2]: 91.11% and 94.35%
Population Normal (%) [2]: 98.67% and 100%
Population Pyknosed Nuclei (%) [2]: 81.08% and 84.35%
Population Tubulin-Different-Phenotype (%) [2]: 0%
Total Cell Count [2]: 225 and 147
Population Apoptotic (%) [3]: 6.35% and 10.83%
Population Fragmented Nuclei (%) [3]: 1.67% and 0%
Population Healthy Nuclei (%) [3]: 68.26% and 25.47%
Population Hoechst High Intensity Objects (%) [3]: 0.48% and 0%
Population Membrane Permeable-Phenotype (%) [3]: 2.8% and 4.88%
Population Mitochondria Different-Phenotype (%) [3]: 4.9% and 4.88%
Population Mitotic Cells (%) [3]: 93.65% and 89.17%
Population Normal (%) [3]: 99.52% and 100%
Population Pyknosed Nuclei (%) [3]: 30.07% and 74.53%
Population Tubulin-Different-Phenotype (%) [3]: 6.99% and 2.44%
Total Cell Count [3]: 421 and 161
Population Apoptotic (%) [4]: 5.52% and 6.29%
Population Fragmented Nuclei (%) [4]: 3.57% and 12.35%
Population Hoechst High Intensity Objects (%) [4]: 0.88% and 0%
Population Membrane Permeable-Phenotype (%) [4]: 5.71% and 0%
Population Mitochondria Different-Phenotype (%) [4]: 5.71% and 0%
Population Mitotic Cells (%) [4]: 94.48% and 93.71%
Population Normal (%) [4]: 99.12% and 100%
Population Pyknosed Nuclei (%) [4]: 80.8% and 84.12%
Population Tubulin-Different-Phenotype (%) [4]: 5.71% and 16.67%
Total Cell Count [4]: 226 and 170
Population Apoptotic (%) [5]: 6.21% and 4.35%
Population Fragmented Nuclei (%) [5]: 1.53% and 0.99%
Population Healthy Nuclei (%) [5]: 78.27% and 53.69%
Population Hoechst High Intensity Objects (%) [5]: 0%
Population Membrane Permeable-Phenotype (%) [5]: 16.37% and 6.42%
Population Mitochondria Different-Phenotype (%) [5]: 2.49% and 3.67%
Population Mitotic Cells (%) [5]: 93.79% and 95.65%
Population Normal (%) [5]: 100%
Population Pyknosed Nuclei (%) [5]: 20.19% and 45.32%
Population Apoptotic (%) [6]: 5.97% and 5.04%
Population Fragmented Nuclei (%) [6]: 3.97% and 7.69%
Population Healthy Nuclei (%) [6]: 16.27% and 10.06%
Population Hoechst High Intensity Objects (%) [6]: 0.79% and 0%
Population Membrane Permeable-Phenotype (%) [6]: 12.2% and 5.88%
Population Mitochondria Different-Phenotype (%) [6]: 21.95% and 11.76%
Population Mitotic Cells (%) [6]: 94.03% and 94.96%
Population Normal (%) [6]: 99.21% and 100%
Population Pyknosed Nuclei (%) [6]: 79.76% and 82.25%
Total Cell Count [6]: 254 and 169
